For data set [1], the system named is A549. The experiment in a line: Antiproliferative activity against human A549 cells after 48 hrs by SRB method. The format is functional, cell-based. The conditions noted are these: A549, 48 h. (Sulforhodamine B stains cellular protein and so reports cell mass.)
Data set [2] can be described thus: Chemical stability assessed as half-times of wortmannin formation at pH 6.8 in phosphate buffer saline. The class given is physicochemical. A digest of the protocol:
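Compounds were incubated at 1.5 mM Wm equivalents in PBS, pH 6.8, 37°C. Wm (or NBD-Wm) formation was followed by reverse-phase C18 HPLC with methyl-4-hydroxybenzoate as internal standard. For NBD derivatives, 10% acetonitrile and 5% DMSO were added to keep the released product in solution. Half-lives of formation were derived from this.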

Data set [3] relates to A549. The data set can be described thus: Cellular uptake in human A549 cells at 10 uM by FACS relative to initial rate. The class given is ADME, cell-based. The conditions noted are these: a549, 10 µM. A digest of the protocol: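 A549 cells incubated with 10 μM NBD-labelled compound for varying times, then detached with trypsin and analysed by FACS. Fluorescence over time is expressed as relative cellular fluorescence: the geometric mean of exposed cells divided by the geometric mean of unexposed cells.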
In general terms: In flow cytometry, cells or beads pass a laser one at a time.

What is called IC50 is the concentration that gives 50% inhibition. The molecule `COC[C@H]1OC(=O)/C(=C\NCCCCC(NC(C)=O)C(=O)O)C2=C(O)C(=O)C3=C([C@H](OC(C)=O)C[C@]4(C)C(=O)CC[C@@H]34)[C@]21C` (stereo partly drawn) displayed an IC50 in the data set with A549 [1] of 29.8 µM. The Activity in data set [2] was > 100 h.

On to `COC[C@H]1OC(=O)/C(=C\N(C)c2ccncc2)C2=C(O)C(=O)C3=C([C@H](OC(C)=O)C[C@]4(C)C(=O)CC[C@@H]34)[C@]21C`, for which the IC50 with A549 [1] was found to be 9.86 µM. For the same molecule, the Drug uptake in the data set with A549 [3] is listed as 1. Besides, the Activity in data set [2] amounted to 2.3 h.

In turn, `COC[C@H]1OC(=O)/C(=C\N(C)c2ccncc2)C2=C(O)C(=O)C3=C([C@H](OC(=O)CCCCN(C)c4ccc([N+](=O)[O-])c5nonc45)C[C@]4(C)C(=O)CC[C@@H]34)[C@]21C` returned an IC50 in the data set on A549 [1] of 9.99 µM. This molecule displayed a Drug uptake in the data set with A549 [3] of 1.199. Moreover, the Activity in data set [2] worked out at 1.87 h.

Molecule `COC[C@H]1OC(=O)/C(=C\NCCCCCC(=O)O)C2=C(O)C(=O)C3=C([C@H](OC(=O)CCCCN(C)c4ccc([N+](=O)[O-])c5nonc45)C[C@]4(C)C(=O)CC[C@@H]34)[C@]21C` displayed an IC50 in the data set on A549 [1] of 48.7 µM. In the data set on A549 [3], the Drug uptake was 0.0271. Also, in data set [2], the Activity is > 100 h.

`COC[C@H]1OC(=O)c2coc3c2[C@@]1(C)C1=C(C3=O)[C@@H]2CCC(=O)[C@@]2(C)C[C@H]1OC(C)=O` [WORTMANNIN] gave an IC50 in the data set with A549 [1] of 11.4 µM.

`COC[C@H]1OC(=O)/C(=C\N(C)CCCCCC(=O)O)C2=C(O)C(=O)C3=C([C@H](OC(C)=O)C[C@]4(C)C(=O)CC[C@@H]34)[C@]21C`: in the data set on A549 [1], the IC50 worked out at 0.96 µM. The Activity in data set [2] came out at 8.7 h.

`COC[C@H]1OC(=O)/C(=C\N(C)CCCCCC(=O)O)C2=C(O)C(=O)C3=C([C@H](OC(=O)CCCCN(C)c4ccc([N+](=O)[O-])c5nonc45)C[C@]4(C)C(=O)CC[C@@H]34)[C@]21C` had an IC50 in the data set with A549 [1] of 3.85 µM. The same molecule had a Drug uptake in the data set with A549 [3] of 0.187. The Activity in data set [2] worked out at 8 h.

In the data set on A549 [1], `COC[C@H]1OC(=O)/C(=C\N2CCCC2C(=O)O)C2=C(O)C(=O)C3=C([C@H](OC(C)=O)C[C@]4(C)C(=O)CC[C@@H]34)[C@]21C` (stereo partly drawn) yielded a concentration for half-maximal inhibition (IC50) of 1.79 µM. In data set [2], the Activity is 9.9 h.

As to `COC[C@H]1OC(=O)c2coc3c2[C@@]1(C)C1=C(C3=O)[C@@H]2CCC(=O)[C@@]2(C)C[C@H]1OC(=O)CCCCN(C)c1ccc([N+](=O)[O-])c2nonc12`, the IC50 in the data set on A549 [1] worked out at 12.2 µM. This molecule showed a Drug uptake in the data set with A549 [3] of 1.

For the molecule `COC[C@H]1OC(=O)/C(=C\NCCCCC(=O)O)C2=C(O)C(=O)C3=C([C@H](OC(C)=O)C[C@]4(C)C(=O)CC[C@@H]34)[C@]21C`, in the data set on A549 [1], the IC50 was found to be 27.9 µM. In addition, in data set [2], the Activity is > 100 h.

For the origin of these results see ChEMBL document CHEMBL1155880, “Slow self-activation enhances the potency of viridin prodrugs” (J Med Chem, 2008).
